# In ChEMBL document CHEMBL1944509, “Methyl-monofluorination of ibuprofen selectively increases its inhibitory activity toward cyclooxygenase-1 leading to enhanced analgesic activity and reduced gastric damage in vivo” (Bioorg Med Chem Lett, 2011):
# Activity calls are given as the source filed them. No cut-off for these calls is given here.
# Key:
# [1] = Plasma concentration in ICR mouse at 10 mg/kg, po after 0.25 hrs by HPLC/MS/MS analysis; format: ADME, organism-based; parameters: dose 10 mg/kg, route oral
# [2] = Oral bioavailability ICR mouse at 10 mg/kg; format: ADME, organism-based; settings: in vivo
# Procedure, shortened: (§1)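 ICR mice given drug intravenously at 5 mg/kg or orally at 10 mg/kg. Parameters are taken from the plasma concentration–time profile: AUC(0–t), AUC(0–∞), MRT, Cmax and bioavailability.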
# [3] = Drug level in ICR mouse brain at 10 mg/kg, po after 1 hr by HPLC/MS/MS analysis; format: ADME, organism-based; parameters: dose 10 mg/kg, route oral; settings: read-out: Drug uptake
# [4] = Plasma concentration in ICR mouse at 5 mg/kg, iv after 1 hr by HPLC/MS/MS analysis; format: ADME, organism-based; parameters: dose 5 mg/kg, route intravenous
# [5] = Mean residence time (0 to infinity) in ICR mouse at 10 mg/kg, po; format: ADME, organism-based; parameters: dose 10 mg/kg, route oral; settings: in vivo; procedure, shortened: as §1
# Nucleic Acid [6] = assay: Ratio of drug level in brain to plasma in ICR mouse at 5 mg/kg, iv after 0.25 hrs by HPLC/MS/MS analysis; format: ADME, organism-based; parameters: dose 5 mg/kg, route intravenous
# [7] = Cmax in ICR mouse at 5 mg/kg, iv; format: ADME, organism-based; parameters: dose 5 mg/kg, route intravenous; settings: in vivo; procedure, shortened: as §1
# [8] = AUC (0 to infinity) in ICR mouse at 5 mg/kg, iv; format: ADME, organism-based; parameters: time infinity, dose 5 mg/kg, route intravenous; settings: plasma; procedure, shortened: as §1
# [9] = Plasma concentration in ICR mouse at 10 mg/kg, po after 0.5 hrs by HPLC/MS/MS analysis; format: ADME, organism-based; parameters: dose 10 mg/kg, route oral
# [10] = Plasma concentration in ICR mouse at 10 mg/kg, po after 0.083 hrs by HPLC/MS/MS analysis; format: ADME, organism-based; parameters: dose 10 mg/kg, route oral
# [11] = Drug level in ICR mouse brain at 10 mg/kg, po after 0.25 hrs by HPLC/MS/MS analysis; format: ADME, organism-based; parameters: dose 10 mg/kg, route oral; settings: read-out: Drug uptake
# [12] = Plasma concentration in ICR mouse at 5 mg/kg, iv after 0.083 hrs by HPLC/MS/MS analysis; format: ADME, organism-based; parameters: dose 5 mg/kg, route intravenous
# [13] = Plasma concentration in ICR mouse at 5 mg/kg, iv after 0.25 hrs by HPLC/MS/MS analysis; format: ADME, organism-based; parameters: dose 5 mg/kg, route intravenous
# Nucleic Acid [14] = assay: Ratio of drug level in brain to plasma in ICR mouse at 10 mg/kg, po after 0.25 hrs by HPLC/MS/MS analysis; format: ADME, organism-based; parameters: dose 10 mg/kg, route oral
# [15] = Plasma concentration in ICR mouse at 10 mg/kg, po after 1 hr by HPLC/MS/MS analysis; format: ADME, organism-based; parameters: dose 10 mg/kg, route oral
# [16] = Drug level in ICR mouse brain at 10 mg/kg, po after 0.5 hrs by HPLC/MS/MS analysis; format: ADME, organism-based; parameters: dose 10 mg/kg, route oral; settings: read-out: Drug uptake
# [17] = Drug level in ICR mouse brain at 5 mg/kg, iv after 1 hr by HPLC/MS/MS analysis; format: ADME, organism-based; parameters: dose 5 mg/kg, route intravenous; settings: read-out: Drug uptake
# [18] = Tmax in ICR mouse at 10 mg/kg, po; format: ADME, organism-based; parameters: dose 10 mg/kg, route oral; settings: in vivo
# [19] = Plasma concentration in ICR mouse at 5 mg/kg, iv after 4 hrs by HPLC/MS/MS analysis; format: ADME, organism-based; parameters: dose 5 mg/kg, route intravenous
# [20] = AUC (0 to infinity) in ICR mouse at 10 mg/kg, po; format: ADME, organism-based; parameters: time infinity, dose 10 mg/kg, route oral; settings: plasma; procedure, shortened: as §1
# [21] = Plasma concentration in ICR mouse at 5 mg/kg, iv after 0.5 hrs by HPLC/MS/MS analysis; format: ADME, organism-based; parameters: dose 5 mg/kg, route intravenous
# Rattus norvegicus [22] = assay: Antiinflammatory activity in Wistar albino rat assessed as inhibition of carrageenan-induced paw edema at 30 mg/kg intragastrically administered 1 hr before carrageenan challenge measured after 1 to 24 hrs post carrageenan challenge by plethysmometer; format: functional, organism-based
# Procedure, shortened: (§2)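 Male Wistar albino rats, 140–160 g, eight per group, dosed i.g. as a suspension in 0.5% CMC; controls get 0.5% CMC only. 1 h later, 0.1 ml of 0.1% carrageenan in 0.9% NaCl is injected into the sub-plantar region of the right hind paw. Paw volume is read by plethysmometer hourly to 6 h and at 24 h. Inhibition (%) = (Vc − Vt)/Vc × 100 on mean volume increase; mean ± SEM.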
# [23] = Plasma concentration in ICR mouse at 10 mg/kg, po after 2 hrs by HPLC/MS/MS analysis; format: ADME, organism-based; parameters: dose 10 mg/kg, route oral
# [24] = Plasma concentration in ICR mouse at 5 mg/kg, iv after 6 hrs by HPLC/MS/MS analysis; format: ADME, organism-based; parameters: dose 5 mg/kg, route intravenous
# [25] = Drug level in ICR mouse brain at 10 mg/kg, po after 4 hrs by HPLC/MS/MS analysis; format: ADME, organism-based; parameters: dose 10 mg/kg, route oral; settings: read-out: Drug uptake
# [26] = Plasma concentration in ICR mouse at 10 mg/kg, po after 4 hrs by HPLC/MS/MS analysis; format: ADME, organism-based; parameters: dose 10 mg/kg, route oral
# [27] = AUC (0 to t) in ICR mouse at 5 mg/kg, iv; format: ADME, organism-based; parameters: dose 5 mg/kg, route intravenous; settings: plasma; procedure, shortened: as §1
# [28] = Drug level in ICR mouse brain at 5 mg/kg, iv after 0.083 hrs by HPLC/MS/MS analysis; format: ADME, organism-based; parameters: dose 5 mg/kg, route intravenous; settings: read-out: Drug uptake
# [29] = Drug level in ICR mouse brain at 5 mg/kg, iv after 0.5 hrs by HPLC/MS/MS analysis; format: ADME, organism-based; parameters: dose 5 mg/kg, route intravenous; settings: read-out: Drug uptake
# [30] = Drug level in ICR mouse brain at 10 mg/kg, po after 2 hrs by HPLC/MS/MS analysis; format: ADME, organism-based; parameters: dose 10 mg/kg, route oral; settings: read-out: Drug uptake
# [31] = Drug level in ICR mouse brain at 5 mg/kg, iv after 2 hrs by HPLC/MS/MS analysis; format: ADME, organism-based; parameters: dose 5 mg/kg, route intravenous; settings: read-out: Drug uptake
# [32] = Tmax in ICR mouse at 5 mg/kg, iv; format: ADME, organism-based; parameters: dose 5 mg/kg, route intravenous; settings: in vivo
# Nucleic Acid [33] = assay: Ratio of drug level in brain to plasma in ICR mouse at 5 mg/kg, iv after 0.083 hrs by HPLC/MS/MS analysis; format: ADME, organism-based; parameters: dose 5 mg/kg, route intravenous
# [34] = Drug level in ICR mouse brain at 5 mg/kg, iv after 0.25 hrs by HPLC/MS/MS analysis; format: ADME, organism-based; parameters: dose 5 mg/kg, route intravenous; settings: read-out: Drug uptake
# [35] = Plasma concentration in ICR mouse at 10 mg/kg, po after 6 hrs by HPLC/MS/MS analysis; format: ADME, organism-based; parameters: dose 10 mg/kg, route oral
# [36] = AUC (0 to t) in ICR mouse at 10 mg/kg, po; format: ADME, organism-based; parameters: dose 10 mg/kg, route oral; settings: plasma; procedure, shortened: as §1
# [37] = Plasma concentration in ICR mouse at 5 mg/kg, iv after 2 hrs by HPLC/MS/MS analysis; format: ADME, organism-based; parameters: dose 5 mg/kg, route intravenous
# Nucleic Acid [38] = assay: Ratio of drug level in brain to plasma in ICR mouse at 10 mg/kg, po after 1 hr by HPLC/MS/MS analysis; format: ADME, organism-based; parameters: dose 10 mg/kg, route oral
# [39] = Drug level in ICR mouse brain at 10 mg/kg, po after 0.083 hrs by HPLC/MS/MS analysis; format: ADME, organism-based; parameters: dose 10 mg/kg, route oral; settings: read-out: Drug uptake
# [40] = Mean residence time (0 to infinity) in ICR mouse at 5 mg/kg, iv; format: ADME, organism-based; parameters: dose 5 mg/kg, route intravenous; settings: in vivo; procedure, shortened: as §1
# Nucleic Acid [41] = assay: Ratio of drug level in brain to plasma in ICR mouse at 5 mg/kg, iv after 2 hrs by HPLC/MS/MS analysis; format: ADME, organism-based; parameters: dose 5 mg/kg, route intravenous
# [42] = Cmax in ICR mouse at 10 mg/kg, po; format: ADME, organism-based; parameters: dose 10 mg/kg, route oral; settings: in vivo; procedure, shortened: as §1
# Rattus norvegicus [43] = assay: Antiinflammatory activity in Wistar albino rat assessed as inhibition of carrageenan-induced paw edema at 33.6 mg/kg, ig administered 1 hr before carrageenan challenge measured after 1 to 24 hrs post carrageenan challenge by plethysmometer; format: functional, organism-based; procedure, shortened: as §2
# Nucleic Acid [44] = assay: Ratio of drug level in brain to plasma in ICR mouse at 5 mg/kg, iv after 0.5 hrs by HPLC/MS/MS analysis; format: ADME, organism-based; parameters: dose 5 mg/kg, route intravenous
# [45] = Plasma concentration in ICR mouse at 5 mg/kg, iv after 8 hrs by HPLC/MS/MS analysis; format: ADME, organism-based; parameters: dose 5 mg/kg, route intravenous
smiles,measurement,setting,value
CC(C)Cc1ccc([C@H](CF)C(=O)O)cc1,concentration at 0.25 h,[1],42100 ng/mL
same,bioavailability,[2],108%
same,concentration at 1 h,[3],516 ng/g
same,concentration at 1 h,[4],6160 ng/mL
same,MRT inf,[5],57 min
same,BPR,Nucleic Acid [6],0.042 mL/g
same,Cmax,[7],31600 ng/mL
same,AUC(0-inf),[8],23300 ng·h/mL
same,concentration at 0.5 h,[9],28500 ng/mL
same,concentration at 0.083 h,[10],41800 ng/mL
same,concentration at 0.25 h,[11],1270 ng/g
same,concentration at 0.083 h,[12],31600 ng/mL
same,concentration at 0.25 h,[13],18000 ng/mL
same,BPR,Nucleic Acid [14],0.03 mL/g
same,concentration at 1 h,[15],20900 ng/mL
same,concentration at 0.5 h,[16],950 ng/g
same,concentration at 1 h,[17],232 ng/g
same,Tmax,[18],15 min
same,concentration at 4 h,[19],206 ng/mL
same,AUC(0-inf),[20],50200 ng·h/mL
same,concentration at 0.5 h,[21],13700 ng/mL
same,inhibition,Rattus norvegicus [22],Active
same,concentration at 2 h,[23],5310 ng/mL
same,concentration at 6 h,[24],130 ng/mL
same,concentration at 4 h,[25],24.7 ng/g
same,concentration at 4 h,[26],792 ng/mL
same,AUC(0-t),[27],23300 ng·h/mL
same,concentration at 0.083 h,[28],982 ng/g
same,concentration at 0.5 h,[29],523 ng/g
same,concentration at 2 h,[30],162 ng/g
same,concentration at 2 h,[31],64.9 ng/g
same,Tmax,[32],4.8 min
same,BPR,Nucleic Acid [33],0.031 mL/g
same,concentration at 0.25 h,[34],759 ng/g
same,concentration at 6 h,[35],102 ng/mL
same,AUC(0-t),[36],50200 ng·h/mL
same,concentration at 2 h,[37],2240 ng/mL
same,BPR,Nucleic Acid [38],0.025 mL/g
same,concentration at 0.083 h,[39],1160 ng/g
same,MRT inf,[40],49.8 min
same,BPR,Nucleic Acid [41],0.032 mL/g
same,Cmax,[42],42100 ng/mL
same,inhibition,Rattus norvegicus [43],Active
same,BPR,Nucleic Acid [44],0.038 mL/g
same,concentration at 8 h,[45],45.3 ng/mL
